# Screening data deposited in PubChem by Broad Institute.
# A selection: hits, their analogues and other compounds. The true share with any hit is near 2.9%.
# PGC1a acetyl inh: lowers PGC1a acetylation signal in U2OS cells; AlphaScreen anti-acetyl-lysine; with virally co-expressed GCN5 acetyltransferase; inhibition, % at 15.6 µM; 0.17% of 350,000 active;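 active = every replicate shows inhibition of at least 40%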;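 note: 0% = neutral control wells and 100% = positive control wells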
# DENV2 CPE: protects cells from dengue virus 2 cytopathic effect; DENV2-infected cells, cytopathic effect rescue, plate reader; CPE inhibition, % at 9.99 µM; 1.7% of 350,000 active; AID 651640; in the data active = CPE inhibition above about 20%, passing the limit was not always enough; tested in BHK-21 cells;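 note: 0% = median of neutral control wells and 100% = median of positive control wells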
# SIRT5 block: inhibitors of human sirtuin-5 desuccinylase | Q9NXA8 | Purified SirT5, succinyl-peptide AMC, trypsin-coupled fluorescence | inhibition, % at 15 µM | 1.1% of 330,000 active | AID 652115; in the data active = inhibition above about 15%
# Target sequence (Q9NXA8 whole entry, looked up): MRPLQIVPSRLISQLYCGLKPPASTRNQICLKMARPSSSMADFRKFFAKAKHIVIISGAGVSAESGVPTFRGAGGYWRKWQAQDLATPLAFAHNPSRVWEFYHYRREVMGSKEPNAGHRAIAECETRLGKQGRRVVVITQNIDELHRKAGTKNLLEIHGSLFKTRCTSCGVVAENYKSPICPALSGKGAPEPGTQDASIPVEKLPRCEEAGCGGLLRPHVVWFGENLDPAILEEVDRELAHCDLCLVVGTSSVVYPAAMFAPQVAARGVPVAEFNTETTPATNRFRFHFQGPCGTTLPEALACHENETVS
# S100A4 inh HTS: blocks human S100A4 binding to myosin IIA peptide; S100A4/TAMRA-MyoIIA peptide fluorescence polarization; AID 652163; 0.14% of 360,000 active; P26447; inhibition, % at 10.7 µM;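 active = mean inhibition of at least 70% across replicates, with every replicate also reaching that level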
# Target sequence (P26447 whole entry, looked up): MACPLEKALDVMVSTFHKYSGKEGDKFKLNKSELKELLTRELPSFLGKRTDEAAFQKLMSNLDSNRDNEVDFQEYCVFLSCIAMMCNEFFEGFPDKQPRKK
#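 assay system = human S100A4 monomer with TAMRA-labelled myosin IIA peptide | also added = labelled myosin peptide probe, 5 nM | incubation = 5 min between mix addition and reading | control set = DMSO and TFP controls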
# Statin myotox sup: suppressors of simvastatin-induced myotoxicity in C2C12 myotubes. 0.78% of 330,000 active. ATP luminescence, 48 h; scaled: DMSO 0, geranylgeraniol control 100. rescue of ATP level, % at 7.49 µM;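 active = mean ATP rescue above about 67%, or every replicate alone reaching that limit, limit read from the data, passing the limit was not always enough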;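 note: myotubes were challenged with 10 µM simvastatin during compound exposure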
# Numbers without * were called inactive; u = inconclusive; x = no result given; ! = repeats disagree.
SMILES,PGC1a acetyl inh,DENV2 CPE,SIRT5 block,S100A4 inh HTS,Statin myotox sup
COc1ccc(NC(=O)N(C)C[C@@H]2OCCCC[C@H](C)Oc3ccc(NC(=O)Nc4ccccc4)cc3C(=O)N([C@H](C)CO)C[C@@H]2C)cc1,7.4,14.0,3.3,-17.0,x
O=C(COC(=O)C1(c2ccccc2)CC1)NNC(=O)c1ccccc1,x,u,0.6,-1.7,x
COc1ccc(S(=O)(=O)N(C)C[C@@H]2OCCCC[C@@H](C)Oc3ccc(NC(=O)Nc4ccc(F)cc4)cc3C(=O)N([C@@H](C)CO)C[C@@H]2C)cc1,-8.4,4.1,16.6*,3.4,4.4
CC(C)c1ccccc1NC(=O)c1cnccn1,-8.9,x,19.6*,52.8,64.6
COCC(=O)N(C)C[C@H]1Oc2ncc(C#Cc3cccnc3)cc2C(=O)N([C@@H](C)CO)C[C@@H]1C,-5.2,9.6,1.7,17.3,-8.1
COc1ccc(S(=O)(=O)N[C@@H]2C=C[C@H](CC(=O)NCCc3ccncc3)O[C@H]2CO)cc1,5.3,x,x,x,-9.6
CN(C)CCN1CCN(C2CN(C3CCCCC3)S(=O)(=O)C2)CC1 (centres undefined),-2.9,-2.5,-1.4,5.1,1.7
Cc1ccc(-c2ccc(C3[C@@H]4CN(S(=O)(=O)c5cccc(C)c5)C[C@H]3N4)cc2)cc1 (some centres undefined),-8.3,3.0,28.4*,11.0,x
CCNC(=O)C[C@H]1CC[C@@H]2[C@@H](COc3ccc(NC(=O)Nc4cccc(C)c4)cc3C(=O)N2C)O1,-9.4,-12.2,7.9,-15.3,13.3
C[C@@H]1CCCCO[C@@H](CN(C)C(=O)Nc2ccc(C(F)(F)F)cc2)[C@H](C)CN([C@@H](C)CO)C(=O)c2cc(NC(=O)CCC(F)(F)F)ccc2O1,-10.3,-10.2,0.2,-5.8,x
O=S(=O)(c1ccccc1)N1CC[C@H]2[C@H](CO)Nc3ccc(C#Cc4cccc(F)c4)cc3[C@H]21,-15.6,30.3*,-2.2,3.7,x
COC(=O)C(N)Cc1ccc(O)c(O)c1 (centres undefined),1.3,x,x,x,2.1
COc1ccccc1/C=C/C=C1N=C(/C=C/c2ccc(Cl)cc2)OC/1=O,-5.8,x,x,x,x
CCCN1[C@@H]2c3ccc(C4=CCCC4)c(=O)n3C[C@@H]2[C@@H](CO)[C@@H]1C(=O)NCC,x,-6.2,17.7*,-2.2,6.4
COc1ccccc1CN1[C@H](CO)[C@@H](c2ccccc2)C12CN(C(C)=O)C2,4.3,11.6,-3.3,-38.1,x
N=c1oc2ccccc2cc1-c1nc2ccccc2c(=O)[nH]1,-7.9,11.3,-0.6,-4.7,92.5*
COc1ccc(C#Cc2ccc([C@H]3[C@H]4CN(C(C)=O)CC(=O)N4[C@H]3CO)cc2)cc1,1.0,u,-5.4,-17.8,x
CC(C)NC(=O)N(C)C[C@@H]1Oc2ccc(NC(=O)CCCCCC(=O)Nc3ccccc3N)cc2CC(=O)N([C@H](C)CO)C[C@H]1C,9.7,u,x,-0.1,-26.0
Cc1ccccc1C(=O)NCC(=O)OCCCOC(=O)CNC(=O)c1ccccc1C,x,-13.8,-1.2,-0.5,-5.6
Cc1ccc(S(=O)(=O)N(C)C[C@@H]2OCCCC[C@@H](C)Oc3ccc(NS(=O)(=O)c4ccc(Cl)cc4)cc3C(=O)N([C@@H](C)CO)C[C@H]2C)cc1,-16.6,-1.3,24.6*,-17.6,3.6
COc1cccc(S(=O)(=O)N2CC3(CN(C(=O)Nc4ccc(F)cc4)[C@H](CO)c4[nH]c5cc(OC)ccc5c43)C2)c1,-23.7,127.6*,x,x,x
CC1CCN(S(=O)(=O)c2ccc3ccccc3c2)CC1,-21.2,x,x,x,153.0*
COc1ccc2cc(S(=O)(=O)N3CCOCC3)ccc2c1,-1.6,x,x,x,-9.1
NC(=O)C(CC(=O)O)NC(=O)[C@@H]1CCCNc2c(I)cc([N+](=O)[O-])cc2C(=O)N[C@@H](CO)C(=O)N[C@@H](Cc2ccc(O)cc2)C(=O)N1 (some centres undefined),-6.4,x,x,x,159.4*
COc1ccc(CN(C)C[C@@H]2Oc3ccc(NC(=O)C4CC4)cc3C(=O)N([C@@H](C)CO)C[C@@H]2C)cc1,-4.2,1.8,-1.9,5.7,-1.8
SMILES,PGC1a acetyl inh,DENV2 CPE,SIRT5 block,S100A4 inh HTS,Statin myotox sup
Cc1ccc(N2CC(C(=O)Nc3ccc(N(C)C)cc3)CC2=O)cc1C (centres undefined),-2.1,x,x,x,147.7*
COc1ccc(S(=O)(=O)N(C)C[C@H]2OCCCC[C@H](C)Oc3ccc(NS(=O)(=O)c4ccc(F)cc4)cc3C(=O)N([C@H](C)CO)C[C@H]2C)cc1,1.6,-1.6,22.5*,22.8,-5.6
CCNc1nc(C#N)nc2c1ncn2-c1cc(F)cc(F)c1,-1.7,-7.4,24.6*,2.8,4.7
CC(C)C(NS(=O)(=O)c1ccc2c(c1)C(C)(C)C(=O)N2C)C(=O)NCc1ccccc1Cl (centres undefined),-4.0,79.9*,-2.7,-0.9,17.3
Cc1ccc2c(c1)c1c(n2CC(O)Cn2ccnc2C)C(=O)CCC1 (centres undefined),-0.7,x,x,x,-3.3
CCOC(=O)[C@H]1[C@H]2COc3ccc(OC)cc3[C@@H]2N2C(=O)CN(Cc3ccco3)C(=O)[C@@]12C,x,-9.1,x,19.7,6.9
CN1CCN(S(=O)(=O)c2ccc3ccccc3c2)CC1,1.8,15.2,x,0.1,1.2
COC(c1ccccc1)c1nnc(CCC(=O)N(C)C(C2CC2)C2CC2)o1 (centres undefined),u,1.0,15.2*,0.5,x
COc1cc2c(cc1OC)C(C1C(=O)CCCC1=O)N(C(=O)CCl)CC2 (centres undefined),-3.7,x,-1.2,-9.2,3.1
CC(C)Cc1cc(C(=O)N2CCC(N3CCC(C(=O)N4CCCC4)CC3)CC2)n[nH]1,4.7,-3.7,3.9,-13.1,x
C[C@@H](CSc1ccc(Br)cc1)CN1CC[C@H](NC(=O)OCc2ccccc2)CCC1=O,3.2,75.4*,4.2,-21.6,22.7
CCNC(=O)C[C@H]1CC[C@@H]2[C@H](COc3ccc(NC(=O)c4cccs4)cc3C(=O)N2C)O1,4.3,2.6,-2.0,7.7,-7.2
C[C@@H]1CN([C@@H](C)CO)C(=O)c2cccc(NC(=O)C3CCCCC3)c2O[C@H]1CN(C)Cc1ccc(C(=O)O)cc1,15.0,11.0,6.5,2.3,-14.1
CCN1C(=O)[C@H]2[C@@H](c3ccccc3)N[C@]3(CCCN(Cc4ccccc4)C3=O)[C@H]2C1=O,-0.2,-2.3,23.6*,-0.8,5.8
CC(C)CC#Cc1ccc([C@H]2[C@H]3CN(C(=O)Cc4cccnc4)CC(=O)N3[C@H]2CO)cc1,10.6,-8.1,3.4,106.8*,x
O=C(C[C@@H]1C[C@H]2c3cc(NC(=O)c4cccnc4)ccc3O[C@H]2[C@H](CO)O1)NC1CCCCC1,-2.8,-0.2,-0.1,2.3,-1.9
O=C(c1ccccc1CCc1ccccc1)N1CCOCC1,-21.4,x,x,x,114.0*
CCOC(=O)C1=CCN(S(=O)(=O)c2ccccc2Br)C1c1ccc(Cl)c(Cl)c1 (centres undefined),-3.6,10.7,25.0*,-0.1,-2.1
C[C@@H]1CN([C@@H](C)CO)C(=O)c2cccc(NC(=O)c3ccc(-c4nccs4)cc3)c2O[C@H]1CN(C)S(=O)(=O)c1ccc(Cl)cc1,0.8,16.5,2.5,13.0,-15.5
CO[C@H]1CN(C)C(=O)c2ccc(NC(=O)C3CC3)cc2OC[C@@H](C)N(Cc2cccnc2)C[C@@H]1C,2.2,2.5,1.7,-1.9,8.4
